We go through three compounds from ChEMBL document CHEMBL4627406, “Amino Acids Bearing Aromatic or Heteroaromatic Substituents as a New Class of Ligands for the Lysosomal Sialic Acid Transporter Sialin” (J Med Chem, 2020).

Series [1] concerns the target T1, Sialin (Homo sapiens, UniProt Q9NRA2).
T1 sequence (Q9NRA2 whole entry): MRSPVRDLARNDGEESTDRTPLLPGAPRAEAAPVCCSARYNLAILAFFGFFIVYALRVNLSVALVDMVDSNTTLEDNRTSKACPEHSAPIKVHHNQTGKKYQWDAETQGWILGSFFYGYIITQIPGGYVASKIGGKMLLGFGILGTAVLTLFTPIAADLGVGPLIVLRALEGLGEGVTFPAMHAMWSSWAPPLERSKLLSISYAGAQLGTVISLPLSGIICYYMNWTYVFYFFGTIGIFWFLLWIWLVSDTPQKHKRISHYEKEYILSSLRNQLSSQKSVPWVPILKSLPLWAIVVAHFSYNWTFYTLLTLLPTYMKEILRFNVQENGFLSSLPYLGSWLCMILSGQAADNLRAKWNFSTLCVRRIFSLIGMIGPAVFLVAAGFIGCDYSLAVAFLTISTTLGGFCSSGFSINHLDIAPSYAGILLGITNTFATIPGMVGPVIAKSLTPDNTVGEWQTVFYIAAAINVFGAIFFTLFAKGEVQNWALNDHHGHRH
Description: Inhibition of human recombinant-Sialin expressed in HEK293 cells assessed as reduction in [3H]Neu5Ac uptake at 30 to 300 uM incubated for 15 mins by liquid scintillation counting method. It counts as cell-based. A digest of the protocol: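 HEK293 cells expressing EGFP-human sialin L22G/L23G (sorting mutant at the plasma membrane), assayed 2 days after lipofection. Uptake of [3H]Neu5Ac (12.5 nM) over 15 min at room temperature in MES-Na+ pH 5.0 with inhibitor added together with tracer. Cells washed twice ice-cold, radioactivity counted by liquid scintillation. Dose-response run in triplicate, two to three independent experiments.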

Series [2] has as its target T1, Sialin. Description: Non-competitive inhibition of human recombinant-Sialin expressed in HEK293 cells assessed as reduction in [3H]Neu5Ac uptake incubated for 15 mins by liquid scintillation counting method. It is filed as cell-based.
The nature of series [3]: Lipophilicity, log Pof the compound. It is filed as physicochemical. The note with it: octanol/water.

Regarding `CC(C)C[C@H](NC(=O)OCC1c2ccccc2-c2ccccc21)C(=O)O`, the IC50 (usually the concentration that inhibits the measured activity by half) at Sialin [1] was 23.3 to 24 µM. In addition, at Sialin [2], the Ki (in general, the dissociation constant of the complex between target and ligand, obtained from inhibition or displacement) was determined as 10.2 µM. Besides, the logP – broadly, the decadic logarithm of the partition coefficient of the neutral form, usually between octanol and water – in series [3] was found to be 4.1.

As for `CC(C)C[C@H](NC(=O)N1CCCCCC1)C(=O)N[C@H](Cc1cn(C)c2ccccc12)C(=O)N[C@H](Cc1ccccn1)C(=O)O`, the inhibitory constant (Ki) on Sialin [1] is 20 µM. Further, the logP in series [3] was 2.29.

Regarding `O=C(N[C@@H](CSCc1cc(=O)oc2cc(O)ccc12)C(=O)O)OCC1c2ccccc2-c2ccccc21`, on Sialin [1], the IC50 is 2.4 to 2.9 µM. At Sialin [2], the inhibitory constant (Ki) came to 7.8 µM. In addition, the lipophilicity (logP) in series [3] was found to be 3.91.
